Tests used:
Rattus norvegicus [1] = species on record: Rattus norvegicus; assay: animal or person; details: po, 6 h, read-out: INH
Rattus norvegicus [2] = species on record: Rattus norvegicus; assay: animal or person; details: po, 3 h, read-out: INH
Rattus norvegicus [3] = assay: Toxicity in albino Wistar rat assessed as ulcerogenic activity measuring gastric ulcer lesion index at 10 mg/kg, po once daily for four consecutive days; assay type: organism-based, Stomach; set-up: dose 10 mg/kg, route oral; details: in vivo
Method in brief: (§1)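 Wistar albino rats (150–200 g, either sex, fasted) were randomized into groups of 10 and dosed orally once daily for four days alongside a vehicle control group. Rats were killed under deep ether anaesthesia and stomachs removed, opened along the greater curvature, and examined under a dissecting microscope for lesions or bleeding. Ulcer lesion index is given in cm.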

Rattus norvegicus [4] = assay: Toxicity in albino Wistar rat assessed as ulcerogenic activity measuring gastric ulcer lesion index at 50 mg/kg, po once daily for four consecutive days; assay type: organism-based, Stomach; set-up: dose 50 mg/kg, route oral; details: in vivo
Method in brief: as §1

Rattus norvegicus [5] = species on record: Rattus norvegicus; assay: animal or person; details: po, 4.5 h, read-out: INH
Rattus norvegicus [6] = species on record: Rattus norvegicus; assay: animal or person; details: po, 1.5 h, read-out: INH
Rattus norvegicus [7] = assay: Antiinflammatory activity in rat assessed as inhibition of carrageenan-induced paw edema at 50 mg/kg, po measured after 180 min by Plethysmograph; assay type: functional; details: 3 h
Method in brief: (§2)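 Rats randomly grouped, six per group, housed at 25 °C with a 12 h light/dark cycle and acclimatized one week. Test compounds given orally at 50 mg/kg with CMC-Na as vehicle, and indomethacin 10 mg/kg as standard. Edema induced by 0.1 ml carrageenan solution injected into the hind paw. Paw volume measured by mercury-displacement plethysmograph before and 90, 180, 270 and 360 min after injection. % edema inhibition calculated from test and control paw volumes before and after carrageenan. Results given as mean ± SEM.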

Rattus norvegicus [8] = assay: Antiinflammatory activity in rat assessed as inhibition of carrageenan-induced paw edema at 50 mg/kg, po measured after 90 min by Plethysmograph; assay type: functional; details: 1.5 h
Method in brief: as §2

Rattus norvegicus [9] = assay: Antiinflammatory activity in rat assessed as inhibition of carrageenan-induced paw edema at 50 mg/kg, po measured after 270 min by Plethysmograph; assay type: functional; details: 4.5 h
Method in brief: as §2

Rattus norvegicus [10] = assay: Antiinflammatory activity in rat assessed as inhibition of carrageenan-induced paw edema at 50 mg/kg, po measured after 360 min by Plethysmograph; assay type: functional; details: 6 h
Method in brief: as §2

Ovis aries = species on record: Ovis aries; assay: Selectivity ratio of inhibition for sheep COX-1 to inhibition for sheep COX-2 at 20 uM
[11] = biological target: T1, Prostaglandin G/H synthase 1 (Ovis aries) (UniProt P05979); assay: Inhibition of sheep COX-1 at 20 uM by cayman colorimetric assay
T1 sequence (whole entry): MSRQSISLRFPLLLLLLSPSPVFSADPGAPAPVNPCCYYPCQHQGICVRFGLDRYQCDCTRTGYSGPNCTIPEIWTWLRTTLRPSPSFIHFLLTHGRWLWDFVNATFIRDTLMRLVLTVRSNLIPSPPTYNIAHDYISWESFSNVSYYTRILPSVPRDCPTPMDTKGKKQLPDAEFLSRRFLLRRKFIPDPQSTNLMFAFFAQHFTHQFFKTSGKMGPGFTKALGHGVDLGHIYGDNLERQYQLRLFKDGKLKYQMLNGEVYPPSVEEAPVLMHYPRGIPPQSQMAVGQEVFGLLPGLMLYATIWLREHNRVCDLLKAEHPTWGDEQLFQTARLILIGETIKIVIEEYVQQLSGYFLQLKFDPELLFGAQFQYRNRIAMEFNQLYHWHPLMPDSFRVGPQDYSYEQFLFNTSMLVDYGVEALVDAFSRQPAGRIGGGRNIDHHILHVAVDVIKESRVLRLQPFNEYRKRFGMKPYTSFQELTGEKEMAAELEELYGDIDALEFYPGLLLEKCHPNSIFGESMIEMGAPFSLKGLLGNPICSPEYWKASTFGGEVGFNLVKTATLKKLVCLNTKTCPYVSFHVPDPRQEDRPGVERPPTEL
Method in brief: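 Ovine COX-1 activity measured with a commercial ovine COX-1/COX-2 inhibitor screening kit, with calculations done per the kit guidelines. Each value is the mean of two determinations.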

Rattus norvegicus [12] = assay: Toxicity in albino Wistar rat assessed as ulcerogenic activity measuring gastric ulcer lesion index at 100 mg/kg, po once daily for four consecutive days; assay type: organism-based, Stomach; set-up: dose 100 mg/kg, route oral; details: in vivo
Method in brief: as §1

Compound | inhibition in vivo at 10 mg/kg (Rattus norvegicus [1]) [%] | inhibition in vivo at 10 mg/kg (Rattus norvegicus [2]) [%] | Activity (Rattus norvegicus [3]) [cm] | Activity (Rattus norvegicus [4]) [cm] | inhibition in vivo at 10 mg/kg (Rattus norvegicus [5]) [%] | inhibition in vivo at 10 mg/kg (Rattus norvegicus [6]) [%] | inhibition in vivo at 50 mg/kg (Rattus norvegicus [7]) [%] | inhibition in vivo at 50 mg/kg (Rattus norvegicus [8]) [%] | inhibition in vivo at 50 mg/kg (Rattus norvegicus [9]) [%] | inhibition in vivo at 50 mg/kg (Rattus norvegicus [10]) [%] | Selectivity ratio (Ovis aries) | inhibition [11] [%] | Activity (Rattus norvegicus [12]) [cm]
COc1ccc2c(c1)c(CC(=O)O)c(C)n2C(=O)c1ccc(Cl)cc1 [INDOMETHACIN] | 13 | 58 | 1.42 | 11.48 | 49 | 41 |  |  |  |  |  |  | 
CSc1ccc(-n2c(-c3ccccc3)nc3ccc(Br)cc3c2=O)cc1 |  |  |  |  |  |  | 33 | 30 | 35 | 39 |  |  | 
CS(=O)(=O)c1ccc(-n2c(-c3ccccc3)nc3cc(F)ccc3c2=O)cc1 |  |  |  |  |  |  | 34 | 30 | 39 | 41 | 0.238 | 15 | 
COc1ccc(-c2nc3ccccc3c(=O)n2-c2ccc(S(C)(=O)=O)cc2)cc1 |  |  |  |  |  |  | 38 | 35 | 42 | 46 | 0.471 | 24 | 
CSc1ccc(-n2c(-c3ccccc3)nc3ccccc3c2=O)cc1 |  |  |  |  |  |  | 32 | 29 | 34 | 38 | 0.3 | 12 | 
COc1ccc(-c2nc3cc(Cl)ccc3c(=O)n2-c2ccc(SC)cc2)cc1 |  |  |  |  |  |  | 38 | 36 | 43 | 47 |  |  | 
CSc1ccc(-n2c(-c3ccccc3)nc3cc(F)ccc3c2=O)cc1 |  |  |  |  |  |  | 36 | 29 | 39 | 40 |  |  | 
COc1ccc(-c2nc3ccccc3c(=O)n2-c2ccc(SC)cc2)cc1 |  |  |  |  |  |  | 34 | 30 | 38 | 40 | 0.536 | 30 | 
COc1ccc(-c2nc3ccc(Br)cc3c(=O)n2-c2ccc(S(C)(=O)=O)cc2)cc1 |  |  |  |  |  |  | 41 | 39 | 49 | 54 | 0.106 | 7 | 
CS(=O)(=O)c1ccc(-n2c(-c3ccccc3)nc3cc(Cl)ccc3c2=O)cc1 |  |  |  |  |  |  | 37 | 32 | 42 | 45 |  | 0 | 0
CSc1ccc(-n2c(-c3ccccc3)nc3cc(Cl)ccc3c2=O)cc1 |  |  |  |  |  |  | 32 | 31 | 34 | 39 |  |  | 
COc1ccc(-c2nc3cc(F)ccc3c(=O)n2-c2ccc(SC)cc2)cc1 |  |  |  |  |  |  | 34 | 31 | 37 | 40 |  |  | 
CS(=O)(=O)c1ccc(-n2c(-c3ccccc3)nc3ccccc3c2=O)cc1 |  |  |  |  |  |  | 33 | 30 | 36 | 39 | 0.31 | 13 | 
COc1ccc(-c2nc3cc(Cl)ccc3c(=O)n2-c2ccc(S(C)(=O)=O)cc2)cc1 |  |  |  |  |  |  | 38 | 37 | 41 | 43 | 0.167 | 12 | 
COc1ccc(-c2nc3cc(F)ccc3c(=O)n2-c2ccc(S(C)(=O)=O)cc2)cc1 |  |  |  |  |  |  | 34 | 31 | 36 | 39 | 0.453 | 29 | 
COc1ccc(-c2nc3ccc(Br)cc3c(=O)n2-c2ccc(SC)cc2)cc1 |  |  |  |  |  |  | 35 | 32 | 39 | 42 |  |  | 
CS(=O)(=O)c1ccc(-n2c(-c3ccccc3)nc3ccc(Br)cc3c2=O)cc1 |  |  |  |  |  |  | 40 | 38 | 44 | 49 | 0.04 | 4 | 0

— ChEMBL document CHEMBL1811843, “Analogue-based design, synthesis and molecular docking analysis of 2,3-diaryl quinazolinones as non-ulcerogenic anti-inflammatory agents” (Bioorg Med Chem, 2011)
